Assay results as given in ChEMBL document CHEMBL1155178, “Reactivity of isothiazolones and isothiazolone-1-oxides in the inhibition of the PCAF histone acetyltransferase” (Eur J Med Chem, 2009).

Assays:
HepG2 = test: Growth inhibition of human HepG2 cells after 48 hrs by crystal violet assay; format: functional, cell-based; conditions: HepG2, 48 h
Outline: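 HEP G2 liver cancer cells grown in DMEM with 10% heat-inactivated FBS, penicillin and streptomycin at 37 °C, 5% CO2. Seeded at 5000 cells/well, grown 24 h, then exposed to inhibitors for 48 h. Fixed and stained with 1% crystal violet in 70% ethanol for 30 min, water-washed, solubilized in 1% SDS, read at 550 nm. Cell-free blank subtracted; untreated growth set to 100%. Each concentration tested 8-fold.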

[1] = Octanol-water partition coefficient, log P by HPLC analysis; format: physicochemical
Outline: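 log P determined from the analyte's peak area in each of the two layers.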

[2] = biological target: Histone acetyltransferase KAT2B (Homo sapiens, UniProt Q92831); test: Inhibition of human recombinant histone acetyltransferase PCAF assessed as CoA-SH activity preincubated for 15 mins by CPM fluorescent assay
Chain of Histone acetyltransferase KAT2B (Q92831 whole entry): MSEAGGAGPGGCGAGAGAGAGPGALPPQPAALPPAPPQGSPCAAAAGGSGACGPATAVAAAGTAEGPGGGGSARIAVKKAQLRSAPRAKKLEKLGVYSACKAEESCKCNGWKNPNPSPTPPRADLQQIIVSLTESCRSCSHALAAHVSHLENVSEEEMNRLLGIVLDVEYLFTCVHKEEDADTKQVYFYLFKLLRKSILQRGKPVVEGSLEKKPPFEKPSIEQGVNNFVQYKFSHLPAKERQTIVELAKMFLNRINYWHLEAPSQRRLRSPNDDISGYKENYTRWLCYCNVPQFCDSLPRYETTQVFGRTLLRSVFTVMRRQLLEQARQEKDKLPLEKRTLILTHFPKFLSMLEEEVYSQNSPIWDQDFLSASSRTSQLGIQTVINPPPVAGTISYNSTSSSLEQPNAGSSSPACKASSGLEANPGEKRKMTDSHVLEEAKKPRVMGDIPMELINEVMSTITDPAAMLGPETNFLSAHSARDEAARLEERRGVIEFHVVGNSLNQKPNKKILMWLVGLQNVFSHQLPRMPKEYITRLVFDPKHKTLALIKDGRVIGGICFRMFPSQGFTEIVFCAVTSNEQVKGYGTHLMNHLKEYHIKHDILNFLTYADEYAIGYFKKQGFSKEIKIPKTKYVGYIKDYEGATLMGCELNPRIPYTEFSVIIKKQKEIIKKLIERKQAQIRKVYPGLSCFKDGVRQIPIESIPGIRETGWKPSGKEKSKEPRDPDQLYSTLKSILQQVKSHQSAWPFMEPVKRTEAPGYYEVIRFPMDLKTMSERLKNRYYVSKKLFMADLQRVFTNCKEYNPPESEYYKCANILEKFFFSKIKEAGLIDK

Row | IC50 (HepG2) [µM] | logP [1] | IC50 [2] [µM] | SMILES
1 | > 100 | 0.08 |  | COC(=O)CCn1c(=O)cc(Cl)[s+]1[O-] (stereo unspecified)
2 | > 50 |  | > 10 | CCCCCCCCCCCCSc1cc(=O)n(C(C)(C)C)[s+]1[O-] (stereo unspecified)
3 | > 100 |  | > 10 | COC(=O)CCn1c(=O)c(C)c(Cl)[s+]1[O-] (stereo unspecified)
4 | > 100 |  | > 10 | CCCCCCCCCCCCSc1cc(=O)n(CCC(=O)OC)[s+]1[O-] (stereo unspecified)
5 | > 100 |  | > 10 | CCCCCCCCCCCCSc1c(Cl)c(=O)n(CCC(=O)OC)[s+]1[O-] (stereo unspecified)

Continued, compound first:

Row | SMILES | IC50 (HepG2) [µM] | logP [1] | IC50 [2] [µM]
6 | COC(=O)CCn1sc(Cl)cc1=O | 24 | 0.69 | 
7 | CCn1sc(Cl)cc1=O | 12 |  | 
8 | CCn1sc(Cl)c(C)c1=O | 9.1 |  | > 10
9 | CCn1sc(Cl)c(Cl)c1=O | 12 |  | 2.4
10 | COC(=O)CCn1sc(Cl)c(C)c1=O | 8.6 |  | > 10
11 | CCn1c(=O)cc(Cl)[s+]1[O-] (stereo unspecified) | > 100 |  | > 10
12 | COC(=O)CCn1sc(Cl)c(Cl)c1=O | 16 |  | 2.6
13 | COC(=O)CCn1c(=O)c(Cl)c(Cl)[s+]1[O-] (stereo unspecified) | > 100 |  | > 10
14 | CC(C)(C)n1c(=O)cc(Cl)[s+]1[O-] (stereo unspecified) | 27 |  | > 10
15 | CCn1c(=O)c(Cl)c(Cl)[s+]1[O-] (stereo unspecified) | > 100 |  | > 10
16 | CCn1c(=O)c(C)c(Cl)[s+]1[O-] (stereo unspecified) | > 100 |  | > 10
